According to ChEMBL document CHEMBL1127627, “Synthesis and antitumor activity of a new class of pyrazolo[4,3-e]pyrrolo[1,2-a][1,4]diazepinone analogues of pyrrolo[1,4][2,1-c]benzodiazepines” (J Med Chem, 1994):
Where “and” joins values, the source holds several entries; their conditions need not be identical. Identical values can stand only once. Values belong to the molecule of their own block, whether it stands above or below them.

Columns and labels:
L1210 [1] = assay: Tested in vitro for inhibition after 48 hr exposure against murine leukemia cell line L1210/L-PAM resistant to melphalan (L-PAM) by experiment 1.; format: functional, cell-based; details: Mus musculus, L1210, 48 h
Summary of the method: (§1)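 L1210 murine leukemia cells and their melphalan-resistant L1210/L-PAM subline were used in growth-inhibition studies. IC50 is the concentration inhibiting growth by 50% after 48 h exposure, given as the mean of repeated experiments ± standard deviation.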

L1210 [2] = assay: Tested in vitro for inhibition after 48 hr exposure against murine leukemia cell line L1210/L-PAM resistant to melphalan (L-PAM) by experiment 2.; format: functional, cell-based; details: Mus musculus, L1210, 48 h; summary of the method: as §1
LoVo [3] = assay: Tested in vitro for inhibition after 144 hr against human colon carcinoma LoVo/DX cell line resistant to Doxorubicin (DX); format: functional, cell-based
Summary of the method: (§2)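 LoVo human colon carcinoma cells and their doxorubicin-resistant LoVo/DX subline were used in growth-inhibition studies. IC50 is the concentration inhibiting growth by 50% after 144 h exposure to compound, reported as the mean of repeated experiments ± standard deviation.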

L1210 [4] = assay: Tested in vitro for inhibition after 48 hr exposure against murine leukemia cell line L1210 by experiment 1; format: functional, cell-based; details: Mus musculus, L1210, 48 h; summary of the method: as §1
LoVo [5] = assay: Tested in vitro for inhibition after 144 hr exposure against human colon carcinoma LoVo cell line; format: functional, cell-based; summary of the method: as §2
L1210 [6] = assay: Tested in vitro for inhibition after 48 hr exposure against murine leukemia cell line L1210 by experiment 2; format: functional, cell-based; details: Mus musculus, L1210, 48 h; summary of the method: as §1
[7] = Resistance index as the ratio of IC50 against LoVo/Dx to that of LoVo.; format: functional
Summary of the method: (§3)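 Resistance index taken as IC50 in doxorubicin-resistant LoVo/DX human colon carcinoma cells over IC50 in parental LoVo cells. Each IC50 is the concentration giving 50% growth inhibition after 144 h exposure.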

L1210 [8] = assay: tested in vitro for inhibition after 48 hr exposure against murine leukemia cell line L1210/L-PAM resistant to melphalan (L-PAM by experiment 1.; format: functional, cell-based; details: Mus musculus, L1210, 48 h; summary of the method: as §1
L1210 [9] = assay: tested in vitro for inhibition after 48 hr exposure against murine leukemia cell line L1210/L-PAM resistant to melphalan (L-PAM by experiment 2.; format: functional, cell-based; details: Mus musculus, L1210, 48 h; summary of the method: as §1
[10] = Resistance index as the ratio of IC50 against L1210/L-PAM to that of L1210 cell lines.; format: functional
Summary of the method: (§4)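 Resistance index computed as IC50 in melphalan-resistant L1210/L-PAM murine leukemia cells divided by IC50 in parental L1210 cells. Each IC50 is the concentration inhibiting growth by 50% after 48 h exposure, from growth-inhibition studies.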

L1210 [11] = assay: Tested in vitro for inhibition after 48 hr exposure against murine leukemia cell line L1210; format: functional, cell-based; details: Mus musculus, L1210, 48 h; summary of the method: as §1
L1210 [12] = assay: Tested in vitro for inhibition after 48 hr exposure against murine leukemia cell line L1210/L-PAM resistant to melphalan (L-PAM)by experiment 1.; format: functional, cell-based; details: Mus musculus, L1210, 48 h; summary of the method: as §1
L1210 [13] = assay: Tested in vitro for inhibition after 48 hr exposure against murine leukemia cell line L1210/L-PAM resistant to melphalan (L-PAM)by experiment 2.; format: functional, cell-based; details: Mus musculus, L1210, 48 h; summary of the method: as §1
L1210 [14] = assay: Tested in vitro for inhibition after 48 hr exposure against murine leukemia cell line L1210/L-PAM resistant to melphalan (L-PAM); format: functional, cell-based; details: Mus musculus, L1210, 48 h; summary of the method: as §1
[15] = Resistance index as the ratio of IC50 against LoVo/Dx to that of LoVo; format: functional; summary of the method: as §3
[16] = Resistance index as the ratio of IC50 against L1210/L-PAM to that of L1210 cell lines; format: functional
[17] = Resistance index as the ratio of IC50 against LoVo/Dx to that of LoVo in experiment 1; format: functional; summary of the method: as §3
L1210 [18] = assay: Tested in vitro for inhibition after 48 hr exposure against murine leukemia cell line L1210/L-PAM resistant to melphalan (L-PAM) by experiment 2; format: functional, cell-based; details: Mus musculus, L1210, 48 h; summary of the method: as §1
L1210 [19] = assay: Tested in vitro for inhibition after 48 hr exposure against murine leukemia cell line L1210/L-PAM resistant to melphalan (L-PAM) by experiment 1; format: functional, cell-based; details: Mus musculus, L1210, 48 h; summary of the method: as §1
[20] = Resistance index as the ratio of IC50 against L1210/L-PAM to that of L1210 cell lines in experiment 2.; format: functional; summary of the method: as §4

SMILES: COC(=O)c1c2c(nn1C)C(=O)N1CCC[C@H]1C=N2
IC50 (L1210 [8]): 69 µM
IC50 (LoVo [3]): > 162 µM
IC50 (L1210 [9]): 62 µM
RI [10]: 2.2 and 1.5
IC50 (L1210 [4]): 31 µM
IC50 (LoVo [5]): > 162 µM
IC50 (L1210 [6]): 41 µM

SMILES: COc1cc2c(cc1O)N=C[C@@H]1CCCN1C2=O
IC50 (L1210 [11]): 0.38 µM

SMILES: COc1ccc(Cn2nc3c(c2C)N=C[C@@H]2CCCN2C3=O)cc1
IC50 (L1210 [12]): 3 µM
IC50 (LoVo [3]): 32 µM
IC50 (L1210 [4]): 19 µM
IC50 (L1210 [13]): 6 µM
IC50 (LoVo [5]): 48.4 µM
IC50 (L1210 [6]): 11 µM
RI [7]: 0.7

SMILES: COC(=O)c1nn(C)c2c1N=C[C@@H]1CCCN1C2=O
IC50 (L1210 [11]): 27 µM
IC50 (LoVo [3]): 60 µM
RI [15]: 1.12
IC50 (LoVo [5]): 54 µM

SMILES: CCn1nc(C)c2c1C(=O)N1CCC[C@H]1C=N2
IC50 (L1210 [1]): 101 µM
IC50 (L1210 [2]): 125 µM
IC50 (LoVo [3]): > 215 µM
RI [10]: 2.5
IC50 (L1210 [4]): 40 µM
IC50 (LoVo [5]): > 215 µM
IC50 (L1210 [6]): 69 µM

SMILES: Cc1c2c(nn1C)C(=O)N1CCC[C@H]1C=N2
IC50 (L1210 [11]): 8 µM
IC50 (LoVo [3]): 32 µM
RI [15]: 1.2
IC50 (LoVo [5]): 27 µM

SMILES: CC(C)c1c2c(nn1Cc1ccccc1)C(=O)N1CCC[C@H]1C=N2
IC50 (L1210 [11]): 12 µM
RI [16]: 0.97
IC50 (LoVo [3]): 8 µM
IC50 (L1210 [14]): 11 µM
RI [15]: 0.2
IC50 (LoVo [5]): 30 µM

SMILES: N[C@@H](Cc1ccc(N(CCCl)CCCl)cc1)C(=O)O
IC50 (L1210 [11]): 15.3 µM
RI [16]: 3.1
IC50 (LoVo [3]): 4.9 µM
IC50 (L1210 [14]): 47 µM
RI [15]: 1.18
IC50 (LoVo [5]): 4.09 µM

SMILES: CCn1nc2c(c1C)N=C[C@@H]1CCCN1C2=O
IC50 (LoVo [3]): 6 µM
IC50 (L1210 [4]): 7 µM
RI [17]: 0.4
IC50 (L1210 [18]): 13 µM
IC50 (L1210 [19]): 6 µM
IC50 (LoVo [5]): 15 µM
IC50 (L1210 [6]): 6 µM
RI [20]: 0.9 and 2

SMILES: C/C=C1/CC2C(OC)Nc3cc(OC)c(OC)cc3C(=O)N2C1 (stereo not drawn)
IC50 (L1210 [11]): 0.012 µM
RI [16]: 1.4
IC50 (LoVo [3]): 0.004 µM
IC50 (L1210 [14]): 0.015 µM
RI [15]: 0.5
IC50 (LoVo [5]): 0.009 µM

More lines, main results first:

IC50 (L1210 [1]): 8 µM
IC50 (L1210 [2]): 4 µM
IC50 (LoVo [3]): 6 µM
IC50 (L1210 [4]): 4 µM
IC50 (LoVo [5]): 40 µM
IC50 (L1210 [6]): 5 µM
SMILES: Cc1ccc(Cn2nc3c(c2C)N=C[C@@H]2CCCN2C3=O)cc1C
RI [7]: 0.2

IC50 (L1210 [1]): 0.16 µM
IC50 (L1210 [2]): 0.27 µM
IC50 (LoVo [3]): 11 µM
IC50 (L1210 [4]): 0.5 µM
IC50 (LoVo [5]): 37 µM
IC50 (L1210 [6]): 0.8 µM
SMILES: Cc1c2c(nn1Cc1ccc(Cl)cc1)C(=O)N1CCC[C@H]1C=N2
RI [10]: 2.8 and 3.1
RI [7]: 0.3

IC50 (L1210 [11]): 0.05 µM
IC50 (LoVo [3]): 7.6 µM
IC50 (L1210 [14]): 0.06 µM
IC50 (LoVo [5]): 0.057 µM
SMILES: COc1cccc2c1C(=O)c1c(O)c3c(c(O)c1C2=O)C[C@@](O)(C(=O)CO)C[C@@H]3O[C@H]1C[C@H](N)[C@H](O)[C@H](C)O1 [DOXORUBICIN]
RI [15]: 133

IC50 (L1210 [11]): 20 µM
IC50 (LoVo [3]): 38 µM
IC50 (LoVo [5]): 46 µM
SMILES: Cc1nn(Cc2ccccc2)c2c1N=C[C@@H]1CCCN1C2=O
RI [15]: 0.8

IC50 (L1210 [11]): 22 µM
IC50 (LoVo [3]): 39 µM
IC50 (LoVo [5]): 42 µM
SMILES: Cc1nn(C)c2c1N=C[C@@H]1CCCN1C2=O
RI [15]: 0.9

IC50 (L1210 [11]): 3 µM
IC50 (LoVo [3]): 25 µM
IC50 (LoVo [5]): 54 µM
SMILES: Cc1c2c(nn1Cc1ccccc1)C(=O)N1CCC[C@H]1C=N2
RI [15]: 0.5
